Measured values published in ChEMBL document CHEMBL2086314, “Synthesis and anticonvulsant activity of new N-Mannich bases derived from 3-(2-fluorophenyl)- and 3-(2-bromophenyl)-pyrrolidine-2,5-diones. Part II” (Bioorg Med Chem, 2012).
Active and inactive are the calls of the source. The rule behind the calls is not given here.

Legend:
Mus musculus [1] = assay: Anticonvulsant activity in CF-1 albino mouse assessed as protection from maximal electric shock-induced seizures at 300 mg/kg, ip measured after 0.5 hrs; format: functional, organism-based; set-up: dose 300 mg/kg
Outline: (§1)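 Male CF-1 mice dosed ip at 30, 100 or 300 mg/kg, suspension in 0.5% methylcellulose/water. MES: corneal electrodes primed with electrolyte containing anaesthetic, 50 mA, 60 Hz, 0.2 s. Examined 0.5 and 4 h after dosing. Value is the minimum dose protecting half or more of the animals.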

Mus musculus [2] = assay: Anticonvulsant activity in CF-1 albino mouse assessed as protection from maximal electric shock-induced seizures at 300 mg/kg, ip measured after 4 hrs; format: functional, organism-based; set-up: dose 300 mg/kg; outline: as §1
Mus musculus [3] = assay: Neurotoxicity in CF-1 albino mouse assessed as motor impairment at 300 mg/kg, ip measured after 0.5 hrs by rotarod test; format: toxicity, organism-based; set-up: dose 300 mg/kg, route intraperitoneal; conditions: in vivo
Outline: (§2)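 Rotarod neurotoxicity in male CF-1 mice given ip doses of 30, 100 or 300 mg/kg (0.5% methylcellulose suspension), examined 0.5 and 4 h after dosing. Impairment means failing to hold balance on the rod for 1 min. Value is the minimum dose causing toxicity in half or more of the animals; response comments are recorded.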

Mus musculus [4] = assay: Neurotoxicity in CF-1 albino mouse assessed as motor impairment at 300 mg/kg, ip measured after 4 hrs by rotarod test; format: toxicity, organism-based; set-up: dose 300 mg/kg, route intraperitoneal; conditions: in vivo; outline: as §2
Mus musculus [5] = assay: Anticonvulsant activity in CF-1 albino mouse assessed as protection against 6 Hz psychomotor seizure at 100 mg/kg, ip measured after 0.25 hrs; format: functional; conditions: route intraperitoneal
Outline: (§3)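 6-Hz psychomotor seizure in male CF-1 mice, compound suspended in 0.5% methylcellulose/water, given ip (100 or 75 mg/kg). Corneal stimulation with 0.2 ms monopolar rectangular pulses at 6 Hz for 3 s, 32 mA, constant-current device. Protected if normal exploratory behaviour resumes within 10 s. Tested 0.25–4 h after dosing; value is mice protected out of four.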

Mus musculus [6] = assay: Anticonvulsant activity in CF-1 albino mouse assessed as protection against 6 Hz psychomotor seizure at 100 mg/kg, ip measured after 0.5 hrs; format: functional; conditions: route intraperitoneal; outline: as §3
Mus musculus [7] = assay: Anticonvulsant activity in CF-1 albino mouse assessed as protection against 6 Hz psychomotor seizure at 100 mg/kg, ip measured after 1 hr; format: functional; conditions: route intraperitoneal; outline: as §3
Mus musculus [8] = assay: Anticonvulsant activity in CF-1 albino mouse assessed as protection against 6 Hz psychomotor seizure at 100 mg/kg, ip measured after 2 hrs; format: functional; conditions: route intraperitoneal; outline: as §3
Mus musculus [9] = assay: Anticonvulsant activity in CF-1 albino mouse assessed as protection against 6 Hz psychomotor seizure at 100 mg/kg, ip measured after 4 hrs; format: functional; conditions: route intraperitoneal; outline: as §3
Mus musculus [10] = assay: Anticonvulsant activity in ip dosed CF-1 albino mouse assessed as protection from maximal electric shock-induced seizures measured after 4 hrs; format: functional; conditions: read-out: MED; outline: as §1
Mus musculus [11] = assay: Anticonvulsant activity in CF-1 albino mouse assessed as protection against subcutaneous pentylenetetrazol-induced seizures at 300 mg/kg, ip measured after 0.5 hrs; format: functional, organism-based; set-up: dose 300 mg/kg
Outline: (§4)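 scPTZ test in male CF-1 mice. Compound suspended in 0.5% methylcellulose/water, ip at 30, 100 or 300 mg/kg. Pentylenetetrazole 85 mg/kg (CD97, clonic seizures lasting at least 5 s) given subcutaneously at the test time, read at 0.5 and 4 h. Value is the minimum dose protecting half or more of the animals.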

Mus musculus [12] = assay: Anticonvulsant activity in CF-1 albino mouse assessed as protection against subcutaneous pentylenetetrazol-induced seizures at 300 mg/kg, ip measured after 4 hrs; format: functional, organism-based; set-up: dose 300 mg/kg; outline: as §4
Rattus norvegicus [13] = assay: Anticonvulsant activity in Sprague-Dawley rat assessed as protection from maximum electric shock-induced seizures at 30 mg/kg, po measured after 0.25 hrs; format: functional
Outline: (§5)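 Male Sprague–Dawley rats, four per group, given 30 mg/kg orally as a suspension in 0.5% methylcellulose/water. MES stimulus 150 mA, 60 Hz, 0.2 s via corneal electrodes. Tested at 0.25, 0.5, 1, 2 and 4 h; value is rats protected out of four.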

Rattus norvegicus [14] = assay: Anticonvulsant activity in Sprague-Dawley rat assessed as protection from maximum electric shock-induced seizures at 30 mg/kg, po measured after 0.5 hrs; format: functional; outline: as §5
Rattus norvegicus [15] = assay: Anticonvulsant activity in Sprague-Dawley rat assessed as protection from maximum electric shock-induced seizures at 30 mg/kg, po measured after 1 hr; format: functional; outline: as §5
Rattus norvegicus [16] = assay: Anticonvulsant activity in Sprague-Dawley rat assessed as protection from maximum electric shock-induced seizures at 30 mg/kg, po measured after 2 hrs; format: functional; outline: as §5
Rattus norvegicus [17] = assay: Anticonvulsant activity in Sprague-Dawley rat assessed as protection from maximum electric shock-induced seizures at 30 mg/kg, po measured after 4 hrs; format: functional; outline: as §5
Rattus norvegicus [18] = assay: Neurotoxicity in Sprague-Dawley rat assessed as motor impairment at 30 mg/kg, po by rotarod test; format: toxicity, organism-based; set-up: dose 30 mg/kg, route oral; conditions: in vivo
Outline: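 Male Sprague–Dawley rats, four animals, oral 30 mg/kg in 0.5% methylcellulose/water. Motor impairment on the rotarod (failure to keep balance for 1 min) assessed alongside MES at five times from 0.25 to 4 h.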

Rattus norvegicus [19] = assay: Anticonvulsant activity in po dosed Sprague-Dawley rat assessed as protection from maximum electric shock-induced seizures; format: functional
Outline: (§6)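 Male Sprague–Dawley rats dosed orally (0.5% methylcellulose suspension). MES 150 mA, 60 Hz, 0.2 s; rotarod impairment is failure to keep balance for 1 min. Groups of eight, at the previously estimated time of peak effect, with doses varied until at least three points fell in the 10–90% range. ED50/TD50 with 95% confidence intervals from regression; PI = TD50/ED50.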

Rattus norvegicus [20] = assay: Anticonvulsant activity in po dosed maximum electric shock-induced Sprague-Dawley rat assessed as time of peak effect; format: functional; outline: as §6
Mus musculus [21] = assay: Anticonvulsant activity in ip dosed CF-1 albino mouse assessed as protection from maximal electric shock-induced seizures measured after 0.5 hrs; format: functional; conditions: read-out: MED; outline: as §1
Mus musculus [22] = assay: Neurotoxicity in ip dosed CF-1 albino mouse assessed as motor impairment measured after 0.5 hrs by rotarod test; format: toxicity, organism-based; conditions: in vivo; outline: as §2
Mus musculus [23] = assay: Neurotoxicity in CF-1 albino mouse assessed as motor impairment, ip measured after 4 hrs by rotarod test; format: toxicity, organism-based; conditions: in vivo
[24] = Neurotoxicity in po dosed Sprague-Dawley rat assessed as motor impairment measured at time of peak effect by rotarod test; format: toxicity, organism-based; conditions: in vivo; outline: as §6
Rattus norvegicus [25] = organism: Rattus norvegicus; assay: Protective index, ratio of TD50 for Sprague-Dawley rat to ED50 for Sprague-Dawley rat assessed as protection from maximum electric shock-induced seizures; format: functional; outline: as §6
Mus musculus [26] = organism: Mus musculus; assay: Protective index, ratio of TD50 for CF-1 albino mouse to ED50 for CF-1 albino mouse assessed as protection from maximum electric shock-induced seizures; format: functional
Outline: (§7)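 ED50 and TD50 determined in male CF-1 mice after ip dosing (0.5% methylcellulose suspension) at the previously estimated time of peak effect. MES 50 mA, 60 Hz, 0.2 s. Groups of eight, with doses varied until at least three points fell between 10–90% protection or motor impairment. Regression gives ED50/TD50 with 95% confidence intervals; PI = TD50/ED50.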

Mus musculus [27] = assay: Anticonvulsant activity in ip dosed maximal electric shock-induced CF-1 albino mouse assessed as time of peak effect; format: functional; outline: as §7
Mus musculus [28] = assay: Anticonvulsant activity in ip dosed CF-1 albino mouse assessed as protection against subcutaneous pentylenetetrazol-induced seizures measured after 0.5 hrs; format: functional; conditions: read-out: MED; outline: as §4
Mus musculus [29] = assay: Neurotoxicity in CF-1 albino mouse assessed as myoclonic jerks at 300 mg/kg, ip measured after 0.5 hrs by rotarod test; format: toxicity, organism-based; set-up: dose 300 mg/kg, route intraperitoneal; conditions: in vivo

| Compound | Activity (Mus musculus [1]) | Activity (Mus musculus [3]) | Activity (Mus musculus [4]) | Activity (Mus musculus [5]) [%] | Activity (Mus musculus [6]) [%] | Activity (Mus musculus [7]) [%] | Activity (Mus musculus [8]) [%] | Activity (Mus musculus [9]) [%] | minimal effective dose (Mus musculus [10]) [mg/kg] | Activity (Mus musculus [11]) | Activity (Mus musculus [12]) | Activity (Rattus norvegicus [13]) [%] | Activity (Rattus norvegicus [14]) [%] | Activity (Rattus norvegicus [15]) [%] | Activity (Rattus norvegicus [16]) [%] | Activity (Rattus norvegicus [17]) [%] | Activity (Rattus norvegicus [18]) | MTC (Mus musculus [22]) [mg/kg] | also measured |
| --- | --- | --- | --- | --- | --- | --- | --- | --- | --- | --- | --- | --- | --- | --- | --- | --- | --- | --- | --- |
| O=C1CC(c2ccccc2Br)C(=O)N1CN1CCN(c2ccccc2F)CC1 (racemic) | inactive | Non-toxic | Non-toxic | 0 | 25 | 25 | 25 | 25 |  |  |  |  |  |  |  |  |  |  | Activity (Mus musculus [2]): inactive |
| O=C1CC(c2ccccc2Br)C(=O)N1CN1CCN(C2CCCCC2)CC1 (racemic) | inactive | Non-toxic | Non-toxic |  |  |  |  |  | 100 | inactive | inactive | 50 | 50 | 100 | 25 | 25 | Non-toxic |  | ED50 (Rattus norvegicus [19]): < 240 mg/kg; Time (Rattus norvegicus [20]): 2 h |
| O=C1NC(=O)C(c2ccccc2)(c2ccccc2)N1 [PHENYTOIN] |  |  |  |  |  |  |  |  | 30 | inactive | inactive | 25 | 100 | 75 | 75 | 75 | Non-toxic | 100 | minimal effective dose (Mus musculus [21]): 30 mg/kg; MTC (Mus musculus [23]): 100 mg/kg; TD50 [24]: > 100 mg/kg; Ratio TD50/ED50 (Rattus norvegicus [25]): 3.6; Time (Rattus norvegicus [20]): 2 h; Ratio TD50/ED50 (Mus musculus [26]): 7.74; Time (Mus musculus [27]): 1 h |
| O=C1CC(c2ccccc2F)C(=O)N1CN1CCN(C2CCCCC2)CC1 (racemic) | inactive | Non-toxic | Non-toxic |  |  |  |  |  |  | inactive | inactive |  |  |  |  |  |  |  | Activity (Mus musculus [2]): inactive |
| O=C1CC(c2ccccc2Br)C(=O)N1CN1CCOCC1 (racemic) |  |  | Non-toxic |  |  |  |  |  | 100 |  | inactive | 0 | 0 | 0 | 0 | 25 | Non-toxic | 300 | minimal effective dose (Mus musculus [21]): 100 mg/kg; minimal effective dose (Mus musculus [28]): 300 mg/kg |
| O=C1CC(c2ccccc2Br)C(=O)N1CN1CCN(c2ccccc2)CC1 (racemic) | inactive | Non-toxic | Non-toxic | 25 | 0 | 50 | 75 | 50 | 100 |  |  |  |  |  |  |  |  |  |  |
| O=C1CC(c2ccccc2F)C(=O)N1CN1CCN(c2ccc(Cl)cc2)CC1 (racemic) | inactive | Non-toxic | Non-toxic | 25 | 50 | 25 | 0 | 0 | 100 |  |  | 0 | 0 | 0 | 25 | 50 | Non-toxic |  |  |
| O=C1CC(c2ccccc2F)C(=O)N1CN1CCN(c2ncccn2)CC1 (racemic) | inactive |  | Non-toxic |  |  |  |  |  | 100 |  | inactive |  |  |  |  |  |  | 300 | minimal effective dose (Mus musculus [28]): 300 mg/kg; Activity (Mus musculus [29]): Toxic |
| O=C1CC(c2ccccc2Br)C(=O)N1CN1CCN(c2ccc(Cl)cc2)CC1 (racemic) | inactive | Non-toxic | Non-toxic |  |  |  |  |  | 300 |  |  |  |  |  |  |  |  |  |  |
